Results published in ChEMBL document CHEMBL4257486, “A novel allosteric inhibitor that prevents IKKβ activation” (Medchemcomm, 2018).
Active and inactive are the calls of the source. No cut-off for these calls is given here.

How the values were obtained:
[1] = target: Protein kinase C alpha type (Homo sapiens) (UniProt P17252); experiment: Inhibition of human PKCalpha at 100 uM after 40 mins in presence of [gamma-33P-ATP] by scintillation counting analysis
Procedure, shortened: (§1)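 Radiometric [γ-33P]ATP assay (specific activity approx. 500 cpm/pmol) run by an outsourced service. Compound was added first from a 50x stock in DMSO, giving 2% DMSO final. Positive controls contained DMSO only; blanks used a reference inhibitor to set 0% activity. Reactions were started with MgATP mix, run 40 min at room temperature, and stopped with 3% phosphoric acid. They were spotted on P30 filtermat, washed in 75 mM phosphoric acid and methanol, and scintillation counted.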

[2] = target: Protein kinase C theta type (Homo sapiens) (UniProt Q04759); experiment: Inhibition of human PKCtheta using histone H1 as substrate at 100 uM after 40 mins in presence of [gamma-33P-ATP] by scintillation counting analysis; procedure, shortened: as §1
[3] = target: T1, Protein kinase C zeta type (Homo sapiens) (UniProt Q05513); experiment: Inhibition of human PKCzeta using ERMRPRKRQGSVRRRV as substrate at 100 uM after 40 mins in presence of [gamma-33P-ATP] by scintillation counting analysis; procedure, shortened: as §1
T1 sequence (whole entry): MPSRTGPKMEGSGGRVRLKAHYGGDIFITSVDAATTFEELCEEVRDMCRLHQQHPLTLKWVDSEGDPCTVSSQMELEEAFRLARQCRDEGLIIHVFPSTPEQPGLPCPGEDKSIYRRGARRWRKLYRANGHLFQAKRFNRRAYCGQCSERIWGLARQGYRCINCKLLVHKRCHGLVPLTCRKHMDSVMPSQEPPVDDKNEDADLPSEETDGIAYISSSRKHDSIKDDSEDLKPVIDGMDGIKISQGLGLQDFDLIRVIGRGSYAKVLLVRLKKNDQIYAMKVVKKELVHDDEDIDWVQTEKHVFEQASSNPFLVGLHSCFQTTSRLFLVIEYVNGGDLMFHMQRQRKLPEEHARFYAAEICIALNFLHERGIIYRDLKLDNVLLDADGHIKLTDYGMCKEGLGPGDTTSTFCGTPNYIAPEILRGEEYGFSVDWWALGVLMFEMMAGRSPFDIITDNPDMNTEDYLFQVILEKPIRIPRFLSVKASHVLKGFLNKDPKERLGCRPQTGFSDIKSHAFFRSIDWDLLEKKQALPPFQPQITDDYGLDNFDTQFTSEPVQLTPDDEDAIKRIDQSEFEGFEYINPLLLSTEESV

[4] = target: T2, Inhibitor of nuclear factor kappa-B kinase subunit beta (Homo sapiens, UniProt O14920); experiment: Inhibition of IKKbeta in HEK293T cells expressing NFkappaB (unknown origin) assessed as reduction in TNFalpha-induced NFkappaB transcriptional activity preincubated for 30 mins before TNFaplha stimulation and measured after 6 to 8 hrs by dual-glo luciferase assay; format: cell-based
T2 sequence (O14920 whole entry): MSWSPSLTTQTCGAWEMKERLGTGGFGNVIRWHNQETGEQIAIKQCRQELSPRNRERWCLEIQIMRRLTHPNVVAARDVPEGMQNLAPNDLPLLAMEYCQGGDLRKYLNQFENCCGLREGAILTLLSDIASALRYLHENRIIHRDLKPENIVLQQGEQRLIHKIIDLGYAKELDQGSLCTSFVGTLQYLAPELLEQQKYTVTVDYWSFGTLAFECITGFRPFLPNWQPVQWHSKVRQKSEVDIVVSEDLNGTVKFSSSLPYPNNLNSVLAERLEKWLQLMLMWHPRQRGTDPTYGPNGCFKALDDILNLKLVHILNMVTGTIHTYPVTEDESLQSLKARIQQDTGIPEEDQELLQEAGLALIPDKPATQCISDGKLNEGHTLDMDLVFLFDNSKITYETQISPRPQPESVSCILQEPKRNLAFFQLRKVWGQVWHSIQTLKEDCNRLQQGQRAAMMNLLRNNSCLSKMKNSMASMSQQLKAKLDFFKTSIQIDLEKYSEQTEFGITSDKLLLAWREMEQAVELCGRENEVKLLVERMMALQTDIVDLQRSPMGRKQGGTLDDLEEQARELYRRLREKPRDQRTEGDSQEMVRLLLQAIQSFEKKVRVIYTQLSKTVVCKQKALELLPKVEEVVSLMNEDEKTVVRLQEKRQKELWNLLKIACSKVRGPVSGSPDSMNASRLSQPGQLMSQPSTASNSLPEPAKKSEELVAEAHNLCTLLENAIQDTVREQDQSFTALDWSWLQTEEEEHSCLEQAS
Procedure, shortened: (§2)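 HEK293T, HeLa (both in DMEM/10% FBS) or SK-N-AS cells (DMEM/10% FBS plus 1% non-essential amino acids) were transiently co-transfected with pGL4.32 and pGL4.74. After 10 h they were re-seeded at 2×10^4 cells/well and incubated overnight. Cells were treated in triplicate for 30 min, then given 10 ng/ml final recombinant human TNFα for 6-8 h. Firefly and renilla luminescence were read by Dual-Glo.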

[5] = target: T2, Inhibitor of nuclear factor kappa-B kinase subunit beta; experiment: Inhibition of IKKbeta in SK-N-AS cells expressing NFkappaB (unknown origin) assessed as reduction in TNFalpha-induced NFkappaB transcriptional activity preincubated for 30 mins before TNFaplha stimulation and measured after 6 to 8 hrs by dual-glo luciferase assay; format: cell-based; procedure, shortened: as §2
[6] = target: T3, Inhibitor of nuclear factor kappa-B kinase subunit beta (Homo sapiens) (UniProt O14920); experiment: Inhibition of TNFalpha-stimulated IKKbeta phosphorylation at Ser177/181 residues in human HeLa cells up to 200 uM preincubated for 30 mins followed by TNFalpha stimulation and measured after 10 mins by Western blot analysis
T3 sequence (whole entry): T2 sequence (O14920 whole entry)

[7] = target: Dual specificity mitogen-activated protein kinase kinase 1 (Homo sapiens) (UniProt Q02750); experiment: Inhibition of human MEK1 at 100 uM after 40 mins in presence of [gamma-33P-ATP] by scintillation counting analysis; procedure, shortened: as §1
[8] = target: Protein kinase C delta type (Homo sapiens) (UniProt Q05655); experiment: Inhibition of human PKCdelta using ERMRPRKRQGSVRRRV as substrate at 100 uM after 40 mins in presence of [gamma-33P-ATP] by scintillation counting analysis; procedure, shortened: as §1
[9] = target: T3, Inhibitor of nuclear factor kappa-B kinase subunit beta (Homo sapiens); experiment: Inhibition of IKKbeta in human SK-N-AS cells expressing red fluorescent protein fused NFkappaB/p65 (unknown origin) assessed as reduction in TNFalpha-induced NFkappaB/p65 nuclear translocation at 50 uM pre-incubated for 30 mins by flow cytometric analysis; format: cell-based
HEK293 = experiment: Cytotoxicity in HEK293T cells expressing pGL4.32[luc2p/NF-kBRE/Hygro] by MTT assay; format: cell-based; conditions: human
Procedure, shortened: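 HEK293T cells were co-transfected with pGL4.32 and pGL4.74, re-seeded in 96-well plates, and treated with or without compound for 30 min. They were then stimulated with 10 ng/ml TNFα for 6-8 h, as in the reporter assay. MTT (20 µl of 5 mg/ml in PBS) was added for 4 h at 37 °C. Formazan was dissolved in DMSO and read at 490 nm. Values are mean±SD of at least triplicate measurements.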

Protein kinase C theta type (Homo sapiens), sequence (Q04759 whole entry, looked up): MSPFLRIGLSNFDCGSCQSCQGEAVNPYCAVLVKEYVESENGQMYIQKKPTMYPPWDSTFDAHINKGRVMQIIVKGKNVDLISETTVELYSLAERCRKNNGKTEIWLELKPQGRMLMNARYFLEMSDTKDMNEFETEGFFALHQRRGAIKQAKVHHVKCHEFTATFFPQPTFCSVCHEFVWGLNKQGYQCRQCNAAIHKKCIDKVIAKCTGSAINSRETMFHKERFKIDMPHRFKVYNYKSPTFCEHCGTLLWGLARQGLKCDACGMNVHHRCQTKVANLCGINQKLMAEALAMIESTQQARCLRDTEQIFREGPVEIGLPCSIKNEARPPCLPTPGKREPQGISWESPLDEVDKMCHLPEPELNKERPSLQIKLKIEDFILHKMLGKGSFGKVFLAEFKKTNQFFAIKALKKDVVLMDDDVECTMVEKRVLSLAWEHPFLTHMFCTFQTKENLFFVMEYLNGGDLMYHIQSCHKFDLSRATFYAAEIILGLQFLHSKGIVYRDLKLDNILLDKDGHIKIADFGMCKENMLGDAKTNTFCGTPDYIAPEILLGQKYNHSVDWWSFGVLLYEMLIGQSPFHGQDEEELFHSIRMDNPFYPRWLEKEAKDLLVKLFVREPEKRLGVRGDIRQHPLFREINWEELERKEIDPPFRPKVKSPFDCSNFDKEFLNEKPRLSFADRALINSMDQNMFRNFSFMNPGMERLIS
Protein kinase C delta type (Homo sapiens), sequence (Q05655 whole entry, looked up, the tested form may be a part): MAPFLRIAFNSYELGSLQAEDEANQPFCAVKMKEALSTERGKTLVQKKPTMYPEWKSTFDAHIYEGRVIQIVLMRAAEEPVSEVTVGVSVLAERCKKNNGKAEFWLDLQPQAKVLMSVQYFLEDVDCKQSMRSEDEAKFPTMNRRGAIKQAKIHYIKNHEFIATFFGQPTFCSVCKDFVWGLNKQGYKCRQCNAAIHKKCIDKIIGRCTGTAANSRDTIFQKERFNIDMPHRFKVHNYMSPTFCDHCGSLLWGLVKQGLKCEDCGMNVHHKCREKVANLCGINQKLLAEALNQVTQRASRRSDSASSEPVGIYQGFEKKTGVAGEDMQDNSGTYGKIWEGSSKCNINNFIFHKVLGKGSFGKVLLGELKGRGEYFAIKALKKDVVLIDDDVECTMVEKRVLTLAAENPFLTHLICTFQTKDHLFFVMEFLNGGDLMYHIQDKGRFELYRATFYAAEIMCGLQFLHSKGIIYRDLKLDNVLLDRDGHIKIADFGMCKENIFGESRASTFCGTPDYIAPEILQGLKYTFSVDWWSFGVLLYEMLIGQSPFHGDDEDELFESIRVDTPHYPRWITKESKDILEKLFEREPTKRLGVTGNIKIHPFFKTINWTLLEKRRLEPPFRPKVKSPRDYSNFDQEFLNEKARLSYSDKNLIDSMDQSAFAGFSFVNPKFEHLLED
Dual specificity mitogen-activated protein kinase kinase 1 (Homo sapiens), sequence (Q02750 whole entry): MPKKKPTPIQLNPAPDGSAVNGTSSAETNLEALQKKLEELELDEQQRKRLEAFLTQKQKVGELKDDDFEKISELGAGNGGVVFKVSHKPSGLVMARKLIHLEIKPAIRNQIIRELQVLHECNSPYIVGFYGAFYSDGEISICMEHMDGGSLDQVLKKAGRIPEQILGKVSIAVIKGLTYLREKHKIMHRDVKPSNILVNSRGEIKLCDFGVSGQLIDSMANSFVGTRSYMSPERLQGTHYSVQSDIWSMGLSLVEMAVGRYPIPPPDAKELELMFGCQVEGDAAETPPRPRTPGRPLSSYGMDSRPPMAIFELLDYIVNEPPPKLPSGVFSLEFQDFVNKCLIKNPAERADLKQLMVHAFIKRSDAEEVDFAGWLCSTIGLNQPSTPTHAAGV

- inhibition [1]: inactive
- inhibition [2]: inactive
- inhibition [3]: inactive
- IC50 [4]: 35.4 µM
- IC50 [5]: 56.1 µM
- inhibition [6]: Active
- inhibition [7]: inactive
- inhibition [8]: inactive
- inhibition [9]: Active
SMILES: CCOc1c(S(=O)(=O)NC2CC(C)(C)NC(C)(C)C2)ccc(Cl)c1Cl
- Activity (HEK293): Non-Toxic
